Shown are actives, neighbours in structure and some others; about 3.1% of the full set was active somewhere.
UHRF1 binding = human UHRF1 methylated DNA binding inhibitors; actives 0.75% (n = 370,000); inhibition, % at 4.4 µM; UHRF1 binding to methylated oligo, TR-FRET; in the data active = inhibition above about 21%;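 note: UHRF1 SRA domain binding a hemimethylated CpG hairpin DNA probe; 0% = median of test compound wells and 100% = reference inhibitor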
rCAG binder = binds r(CAG) RNA repeats | inhibition, % at 3 µM | r(CAG) RNA repeat, TO-PRO-1 dye displacement fluorescence | actives 1.3% (n = 370,000);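 active = inhibition above the plate cutoff, the mean of all test compounds on that plate plus 3 SD, cut at about 35% in these data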;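 note: 0% = DMSO alone and 100% = 100 µM mitoxantrone as full dye displacement; higher means more dye released from RNA so lower well fluorescence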
CSN inh = inhibitors of human CSN-mediated cullin deneddylation; actives 0.38% (n = 360,000); Purified CSN, SCF-Nedd8-OG deneddylation, fluorescence polarization; inhibition, % at 12.5 µM;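 active = pattern-corrected inhibition above about 35%, with an unprinted fluorescence ratio check between 0.5 and 1.5, limit read from the data, passing the limit was not always enough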;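 note: 0% = enzyme with substrate and 100% = substrate without enzyme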
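Material: purified human Csn5 enzyme expressed in HEK293T cells / Medium: Tris buffer pH 7.5, NaCl, DTT, Tween-20, trehalose, ovalbumin / Compound dosing: 12.5 µM single point / Schedule: 90 min incubation of compound, enzyme and substrate at room temperature / Signal: fluorescence polarization of the substrate / Control set: no-enzyme wells high, enzyme-with-substrate wells low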
ATG4B inhibitor = ATG4B (human) cysteine protease inhibition | ATG4B cleavage of LC3-PLA2, NBD-HPC fluorescence, 1 h | Q9Y4P1 | AID 504462 | inhibition, % at 8.33 µM | actives 0.51% (n = 340,000); in the data active = inhibition above about 40%
Target sequence (Q9Y4P1 whole entry, looked up): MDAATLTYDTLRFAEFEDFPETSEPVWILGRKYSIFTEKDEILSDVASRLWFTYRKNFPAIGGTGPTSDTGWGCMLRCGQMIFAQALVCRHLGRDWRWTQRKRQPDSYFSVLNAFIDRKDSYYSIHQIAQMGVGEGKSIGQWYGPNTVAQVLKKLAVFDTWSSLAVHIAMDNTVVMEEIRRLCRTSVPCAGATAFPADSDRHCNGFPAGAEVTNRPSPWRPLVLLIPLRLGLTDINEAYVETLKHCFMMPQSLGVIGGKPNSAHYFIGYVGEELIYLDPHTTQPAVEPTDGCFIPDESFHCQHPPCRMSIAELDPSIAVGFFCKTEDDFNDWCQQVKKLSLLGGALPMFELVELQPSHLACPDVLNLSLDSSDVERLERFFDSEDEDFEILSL
LEDGF integ inh = blocks HIV-1 LEDGF/p75-dependent DNA integration. TR-FRET IN-LEDGF/p75 DNA integration, Eu/Cy5. inhibition, % at 3.7 µM. actives 0.64% (n = 370,000). AID 743269;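 active = inhibition above the screen-wide mean plus 3 SD, cut at about 13% in these data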;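 note: signal is the Cy5 over europium emission ratio at 671 and 618 nm; 0% = plate median of compound wells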
MBD2 DNA inh = MBD2-methylated oligo binding inhibition; Q9UBB5; TR-FRET, MBD2 binding to methylated oligonucleotide; inhibition, % at 4.4 µM; actives 0.31% (n = 370,000); AID 686964; in the data active = inhibition above about 13%
rCAG bind conf = r(CAG) RNA repeat binding, confirmation; shares compounds with rCAG binder; TO-PRO-1 dye displacement fluorescence; inhibition, % at 3 µM; actives 70% (n = 4,300);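 active = inhibition above a per-plate cutoff, the mean inhibition of sample wells plus 3 SD, cut at about 35% in these data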;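 note: loss of TO-PRO-1 fluorescence as compound displaces dye from 1x1 AA loop RNA; 0% = DMSO only wells and 100% = 100 µM mitoxantrone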
dCAG dye counter = disrupts DNA CAG TO-PRO-1 complex, flagging rCAG hits; inhibition, % at 3 µM; AID 652068; d(CAG) DNA oligo TO-PRO-1 dye displacement, fluorescence; actives 94% (n = 4,300); shares compounds with rCAG binder;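 active = inhibition above its plate's cutoff, the mean test-well inhibition plus 3 SD, cut at about 4.8% in these data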;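 note: 0% = DNA dye mix with DMSO and 100% = 100 µM mitoxantrone; hits displace the dye from DNA and so lower well fluorescence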
* = called active by the depositor.

How did CCc1nnc(NS(=O)(=O)c2ccc(N/C=C/C(=O)c3ccc(OC)cc3)cc2)s1 do in these assays?
UHRF1 binding: 4; rCAG binder: 59*; CSN inh: 7; ATG4B inhibitor: -3; LEDGF integ inh: -1; MBD2 DNA inh: 6; rCAG bind conf: 65*; dCAG dye counter: 29*

What do the screens show for `O=C(CSc1nnc(SCc2cccc3ccccc23)s1)c1ccc(F)cc1`?
UHRF1 binding: -3; rCAG binder: 8; LEDGF integ inh: -1; MBD2 DNA inh: -4

How did O=C(O)Cn1nnc(-c2ccc(OCc3ccccc3Cl)cc2)n1 do in these assays?
UHRF1 binding: 1; rCAG binder: 39*; ATG4B inhibitor: 10; LEDGF integ inh: -1; MBD2 DNA inh: 3; rCAG bind conf: 26; dCAG dye counter: 3

How did CCOc1ccc(NS(=O)(=O)c2ccc(NS(=O)(=O)c3ccc(SC)cc3)cc2)cc1 do in these assays?
UHRF1 binding: 17; rCAG binder: 49*; CSN inh: 1; ATG4B inhibitor: -3; LEDGF integ inh: 3; MBD2 DNA inh: 3; rCAG bind conf: 55*; dCAG dye counter: 18*

Results for Cc1ccc(C(=O)Nc2ccccc2C(=O)O)cc1S(=O)(=O)Nc1ccc(Br)cc1 ?
UHRF1 binding: -3; rCAG binder: 83*; CSN inh: 3; ATG4B inhibitor: 23; LEDGF integ inh: 1; MBD2 DNA inh: 2; rCAG bind conf: 86*; dCAG dye counter: 56*

What do the screens show for `O=C(C1=C(O)C(=O)N(Cc2ccco2)C1c1cccs1)c1cccs1` (stereo unspecified)?
UHRF1 binding: 4; rCAG binder: 5; CSN inh: -3; ATG4B inhibitor: -1; LEDGF integ inh: 1; MBD2 DNA inh: 2

Results for Cc1cccc(-c2cccc3c4c([nH]c23)[C@@H]2C[C@H](N(C)C(=O)Nc3ccccc3C)[C@H]([C@H](C)O)CN2CC4)c1 ?
UHRF1 binding: -1; rCAG binder: 9; LEDGF integ inh: -1; MBD2 DNA inh: -8

Results for CC(C)c1ccc(NC(=O)Cc2c(C(=O)O)n(C)c3ccccc23)cc1 ?
UHRF1 binding: -2; rCAG binder: 51*; CSN inh: 2; ATG4B inhibitor: -2; LEDGF integ inh: 2; MBD2 DNA inh: 4; rCAG bind conf: 31; dCAG dye counter: 5.8*

What do the screens show for `O=C(O)c1ccccc1-c1ccccc1C(=O)Nc1cccc(-c2nc3ccccc3o2)c1`?
UHRF1 binding: -2; rCAG binder: 65*; CSN inh: 2; ATG4B inhibitor: 40; LEDGF integ inh: 2; MBD2 DNA inh: -3; rCAG bind conf: 60*; dCAG dye counter: 22*

What do the screens show for `Cc1nn(-c2ccccc2)c(Cl)c1/C=C(\CC(=O)O)c1nc2ccccc2s1`?
UHRF1 binding: 2; rCAG binder: 42*; CSN inh: 1; ATG4B inhibitor: 3; LEDGF integ inh: 3; MBD2 DNA inh: 5; rCAG bind conf: 43*; dCAG dye counter: 13*

What do the screens show for `Cc1ccccc1NC1=CC(=O)CC(C)(C)C1`?
UHRF1 binding: 6; rCAG binder: -3; CSN inh: -2; ATG4B inhibitor: 1; LEDGF integ inh: 1; MBD2 DNA inh: 7

What do the screens show for `CN(C)[C@@H]1CCN(c2cccc3c2S(=O)(=O)N2CC[C@@H](C2)O3)C1`?
UHRF1 binding: 0; rCAG binder: 3; LEDGF integ inh: -2; MBD2 DNA inh: 3

How did O=S(=O)(Nc1nc2ccccc2nc1Nc1ccc2c(c1)OCCO2)c1cccs1 do in these assays?
UHRF1 binding: -7; rCAG binder: 91*; CSN inh: 51*; ATG4B inhibitor: 20; LEDGF integ inh: 3; MBD2 DNA inh: 1; rCAG bind conf: 83*; dCAG dye counter: 51*

Results for Cc1cccc(NC(=O)CNC(=O)[C@H](CCc2ccccc2)NC(=O)[C@H]2O[C@@H](n3cnc4c(N)ncnc43)[C@H](O)[C@@H]2O)c1C ?
UHRF1 binding: 4; rCAG binder: 8; LEDGF integ inh: -3; MBD2 DNA inh: 0

Results for CN(C)NC(=S)NC(=O)C12CC3CC(CC(C3)C1)C2 ?
UHRF1 binding: 0; rCAG binder: 3; CSN inh: 0; ATG4B inhibitor: -7; LEDGF integ inh: 0; MBD2 DNA inh: -2

How did Nc1ccc(S(=O)(=O)Nc2nccs2)cc1N=Nc1ccccc1[N+](=O)[O-] do in these assays?
UHRF1 binding: 1; rCAG binder: 68*; CSN inh: 6; ATG4B inhibitor: 39; LEDGF integ inh: 7; MBD2 DNA inh: 7; rCAG bind conf: 81*; dCAG dye counter: 48*

What do the screens show for `COc1ccc(/C=C2\SC(=S)N(N3C(=O)CCC3=O)C2=O)cc1O`?
UHRF1 binding: -15; rCAG binder: 14; CSN inh: -2; ATG4B inhibitor: -12; LEDGF integ inh: -5; MBD2 DNA inh: -10

Results for COc1ccc(C(=O)N/C(=C/c2ccc(Cl)cc2)C(=O)Nc2ccc(C(=O)O)cc2)cc1 ?
UHRF1 binding: 1; rCAG binder: 46*; CSN inh: 5; ATG4B inhibitor: 0; LEDGF integ inh: -2; MBD2 DNA inh: 2; rCAG bind conf: 42*; dCAG dye counter: 12*

What do the screens show for `O=C(Nc1ccc(S(=O)(=O)N2CCOCC2)cc1)c1ccc2c(c1)S(=O)(=O)c1ccccc1C2=O`?
UHRF1 binding: -1; rCAG binder: 0; CSN inh: -2; ATG4B inhibitor: -2; LEDGF integ inh: -5; MBD2 DNA inh: 0

How did O=C(N[C@@H](Cc1ccccc1)C(=O)N1CCC2CCN(S(=O)(=O)c3ccccc3)CC21)[C@@H]1CCCN1 (stereo partly specified) do in these assays?
UHRF1 binding: 1; rCAG binder: 2; LEDGF integ inh: -1; MBD2 DNA inh: 3

Results for C/C(=N\NC(=O)Cc1ccccc1Cl)c1cccnc1 ?
UHRF1 binding: 0; rCAG binder: -1; CSN inh: 1; ATG4B inhibitor: -7; LEDGF integ inh: 2; MBD2 DNA inh: 2

Results for CCc1sc(C(=O)NCc2ccco2)cc1C ?
UHRF1 binding: 0; rCAG binder: 4; CSN inh: 4; ATG4B inhibitor: 2; LEDGF integ inh: 4; MBD2 DNA inh: 4

Results for COc1ccc(Cn2cc(CN3CC=CS3(=O)=O)nn2)cc1 ?
UHRF1 binding: 4; rCAG binder: 2; LEDGF integ inh: -3; MBD2 DNA inh: -5

How did C/C(=N\NC(=O)c1cc2ccccc2cc1O)c1cc2ccccc2o1 do in these assays?
UHRF1 binding: -1; rCAG binder: 50*; CSN inh: 3; ATG4B inhibitor: 1; LEDGF integ inh: 2; MBD2 DNA inh: 2; rCAG bind conf: 40*; dCAG dye counter: 15*

Screens from PubChem BioAssay.
